In ChEMBL document CHEMBL4513216, “Probing the Open Global Health Chemical Diversity Library for Multistage-Active Starting Points for Next-Generation Antimalarials” (ACS Infect Dis, 2020) one finds cytotoxicity data, which are given here for 96 compounds.

This series is described as follows: Toxicity liver stage against HepG2, at 10uM. In kind it is cell-based. More on the design: test concentration 10 uM, cell line HepG2-A16-CD81EGFP. Particulars: human, HepG2-A16-CD81EGFP cells; read-out: INHIBITION
In outline:
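Uninfected HepG2-A16-CD81EGFP cells, 3 × 10^3 per well, 1536-well, plated on prespotted compound at 10 μM final, parasite-free screening media added to match infected plates; puromycin 10 μM positive, DMSO 0.5% negative; run in parallel with 48 h PbLuc assay at 37 °C, 5% CO2; viability by CellTiter-Glo luminescence, normalized to controls.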
As to `CN1CCCN(CC(CC(=O)Nc2ccc(Cl)cc2)C(=O)O)CC1` (stereo unspecified), the cytotoxicity at 10 µM is -5.4%.

For the compound `Cc1ccc(CN2CCc3c(C(=O)N(C)C)n[nH]c3C2)o1`, the cytotoxicity at 10 µM amounted to 2.14%.

Regarding `CC(C)CC(=O)N1CCC2(CC1)NC(=O)[C@H]1CN(C(=O)N(C)C)C[C@H]12`, the cytotoxicity at 10 µM is -1.74%.

`CN(C)CCNC(=O)c1ccc2ccc(N(C)CC3CC3)n2c1`: the cytotoxicity at 10 µM is -2.69%.

For `CCOCc1ncn2c1CN(S(=O)(=O)c1ccc(F)cc1)CC2`, the cytotoxicity at 10 µM came out at 1.29%.

Turning to `COc1cccc(C2SCC(=O)Nc3ccsc32)c1OC` (stereo unspecified), the cytotoxicity at 10 µM was determined as 0.661%.

On to `CCOc1cc2c(cc1C(=O)O)CCC2`, for which the cytotoxicity at 10 µM was -18.6%.

Take `COc1ccccc1C1CC(=O)Nc2nc(N3CCCCC3)sc21` (stereo unspecified): the cytotoxicity at 10 µM stood at 11.5%.

For `O=C1CSC(c2ccc(O)c(Cl)c2)c2c(n(C3CCOCC3)[nH]c2=O)N1` (stereo unspecified), the cytotoxicity at 10 µM was -3.08%.

On to `CCS(=O)(=O)N1CC[C@]2(C[C@@H](OCC3CC3)CO2)C1`, for which the cytotoxicity at 10 µM is -15.6%.

Take `CCC1=N[C@@]2(CC[C@@H]3CN(S(=O)(=O)CC(C)C)C[C@@H]32)C(=O)N1C`: the cytotoxicity at 10 µM was 5.24%.

Take `Cn1nnc2c1C(COCC1CC1)CN(C(=O)Cc1ccsc1)C2` (stereo unspecified): the cytotoxicity at 10 µM is -0.11%.

Turning to `Cc1c2ncn(CC(=O)c3ccccc3)c(=O)c2nn1C`, the cytotoxicity at 10 µM is -8.58%.

Consider `O=C(NC1=NCCCN1c1ccc(Cl)cc1)c1cccc(Cl)c1`, for which the cytotoxicity at 10 µM is -17.5%.

For `Cc1cnc(-c2nc(C3CCCN(Cc4cccs4)C3)no2)cn1` (stereo unspecified), the cytotoxicity at 10 µM stood at 1.33%.

Turning to `CCn1c(C)nc2cc(NC(=O)CC3CCN(S(C)(=O)=O)CC3)ccc21`, the cytotoxicity at 10 µM was 4.39%.

Regarding `O=C(NCCNC(=O)C1CCN(c2ncccn2)CC1)c1ccoc1`, the cytotoxicity at 10 µM was -9.99%.

For the compound `CC1CCN(S(=O)(=O)NC(C)Cc2ccco2)CC1` (stereo unspecified), the cytotoxicity at 10 µM was determined as 3.53%.

Regarding `Cn1cc(C(NCc2ccc(F)cc2)c2cccc(F)c2)cn1` (stereo unspecified), the cytotoxicity at 10 µM was 0.137%.

Regarding `CCc1ncc2c(n1)CN(CC(=O)NC1CCCCNC1=O)CC2` (stereo unspecified), the cytotoxicity at 10 µM was 6.61%.

As to `O=S(=O)(NCc1ccnc(-n2ccnc2)c1)c1cncc(Cl)c1`, the cytotoxicity at 10 µM is 3.46%.

Turning to `CCN(Cc1cnc(C)cn1)C1CCN(c2ccccc2)C1=O` (stereo unspecified), the cytotoxicity at 10 µM amounted to 4.81%.

As to `CC(CNS(N)(=O)=O)Oc1cccc(Cl)c1` (stereo unspecified), the cytotoxicity at 10 µM is 2.24%.

On to `Cc1noc(C)c1CN1CCC(NC(=O)OC(C)(C)C)CC1`, for which the cytotoxicity at 10 µM worked out at 6.27%.

With `COCCCNC(=O)c1c[nH]c2ccc(OC)cc12`, the cytotoxicity at 10 µM is -4.76%.

For `OCCCN1CCCC1c1nc(Cc2ccc(F)cc2)no1` (stereo unspecified), the cytotoxicity at 10 µM is -4.58%.

`Cc1nc2cc(=O)[nH]n2c(C)c1CC(=O)Nc1cnn(C)c1`: the cytotoxicity at 10 µM turned out to be 4.58%.

`O=C1OCCN1CCN1CCCN(Cc2ccccc2F)CC1`: the cytotoxicity at 10 µM was -7.11%.

On to `CCCC(C)Sc1nnnn1C1CCOCC1` (stereo unspecified), for which the cytotoxicity at 10 µM was determined as 2.3%.

Turning to `Cc1ccc(N2CCCC(NCCCS(C)(=O)=O)C2)nn1` (stereo unspecified), the cytotoxicity at 10 µM was 0.833%.

Turning to `CCc1nc(CN2CCCC(N(C)Cc3nc(C)c(C)o3)C2)no1` (stereo unspecified), the cytotoxicity at 10 µM is -16.5%.

As for `N#Cc1ccc(CN2C(=O)c3ccccc3CS2(=O)=O)c(F)c1`, the cytotoxicity at 10 µM is -0.639%.

As to `Cc1c(C(=O)NC(C)C)nnn1-c1cccc(C(F)(F)F)c1`, the cytotoxicity at 10 µM was -1.54%.

Turning to `Cc1cc(C)n(CC2CCCN2C(=O)c2ccc3c(c2)OCCO3)n1` (stereo unspecified), the cytotoxicity at 10 µM was found to be 5.43%.

`Cc1nn(C(C)C)c(C)c1S(=O)(=O)Nc1cccc(C(=O)O)c1`: the cytotoxicity at 10 µM stood at 9.53%.

With `Nc1nccnc1C(=O)N1CC(OCc2cccc3ccccc23)C1`, the cytotoxicity at 10 µM turned out to be 7.39%.

`CCC(C)(C)C(=O)NCCCOC1CCOC1` (stereo unspecified): the cytotoxicity at 10 µM is -6.21%.

As for `COCCN(C)c1ccc(NCc2cccnc2)nc1`, the cytotoxicity at 10 µM was -9.9%.

Consider `CCOc1ccc(C(F)(F)F)cc1NC(=O)N1CCNC(=O)C1`, for which the cytotoxicity at 10 µM is -1.11%.

For the compound `COc1ccc(-c2ccc(C(=O)O)c(F)c2)c(F)c1`, the cytotoxicity at 10 µM was -0.378%.

For `CCc1ccc(C(COC)NC(=O)c2ccc(O)nc2)o1` (stereo unspecified), the cytotoxicity at 10 µM was determined as 3.06%.

With `O=C(CC1=CCCCC1)Nc1ccc(CN2C(=O)CCC2=O)cc1`, the cytotoxicity at 10 µM was determined as 0.719%.

With `COc1ccnc(N(C)Cc2ccccc2OC(F)(F)F)n1`, the cytotoxicity at 10 µM is 6.15%.

As for `Cc1noc(C)c1CC(=O)OCc1nc(N)c2ccccc2n1`, the cytotoxicity at 10 µM worked out at 6.83%.

Regarding `Cn1cnnc1-c1cncc(NCc2cccc3c2OCO3)c1`, the cytotoxicity at 10 µM worked out at 9.15%.

Take `O=C(C(c1ccccc1)N1CCc2cncnc2C1)N1CCCCC1` (stereo unspecified): the cytotoxicity at 10 µM turned out to be 1.26%.

As to `COCCC(=O)N1CCN(CC2CC2)c2ccccc21`, the cytotoxicity at 10 µM is -4.5%.

Take `NC(=O)NC(CC(=O)N1CCc2sccc2C1)c1cccc(Br)c1` (stereo unspecified): the cytotoxicity at 10 µM amounted to 3.43%.

Turning to `COCC1CN(C(=O)Nc2cc(-n3cccc3)ccc2F)CCO1` (stereo unspecified), the cytotoxicity at 10 µM turned out to be 3.61%.

Regarding `COC(=O)C1CCN(c2cncc(-n3nc(C)cc3C)n2)CC1`, the cytotoxicity at 10 µM is -9.44%.

Regarding `COc1cc(C)nc(N2CCN(C(=O)CCc3cscn3)CC2)n1`, the cytotoxicity at 10 µM was -10.2%.

With `CCOC(C)c1nc(CN2CCNCC2)cs1` (stereo unspecified), the cytotoxicity at 10 µM was -13.3%.

Regarding `O=C(Nc1nncs1)NC1CCOc2ccccc21` (stereo unspecified), the cytotoxicity at 10 µM was -10.4%.

`Cn1nnc2c1C(COCC1CC1)CN(C(=O)CC1=CCCCC1)C2` (stereo unspecified): the cytotoxicity at 10 µM was -99.3%.

`Cn1nc(C#N)c2c1CN(C(=O)c1c[nH]cn1)CCC2`: the cytotoxicity at 10 µM is -122%.

For the compound `Cc1nnc([C@H]2C[C@H]3CN(C(=O)Cc4ccc(F)cc4)CC[C@@H]3O2)o1`, the cytotoxicity at 10 µM is -104%.

As to `CCS(=O)(=O)N1CCC2(CN(Cc3ccc(C)o3)C2)C1`, the cytotoxicity at 10 µM is -109%.

Consider `c1ccc(CCCN2CCN(CCn3cncn3)CC2)cc1`, for which the cytotoxicity at 10 µM is -11.3%.

As to `COc1cccc(CNC(=O)N2CCN3CCNC(=O)C3C2)c1` (stereo unspecified), the cytotoxicity at 10 µM was found to be 2.62%.

As for `COc1ccc([C@@H](C)n2ccnc2-c2cc3n(n2)CCCNC3)cc1`, the cytotoxicity at 10 µM was -8.48%.

Turning to `CC(C)c1nnsc1CNC(=O)C1CCN(C(=O)C2CC2)CC1`, the cytotoxicity at 10 µM is -0.439%.

For `CS(=O)(=O)NCC1CCN(Cc2cc3ccccc3[nH]c2=O)C1` (stereo unspecified), the cytotoxicity at 10 µM is -6.92%.

On to `COc1ccc(C(CC(=O)NCc2n[nH]c(N)n2)c2ccccc2)cc1` (stereo unspecified), for which the cytotoxicity at 10 µM was found to be 7.66%.

For the compound `CCN1CC(C(=O)NCc2cccc(SC)c2)CC1=O` (stereo unspecified), the cytotoxicity at 10 µM came to 4.68%.

Consider `Cc1nc(N(C)Cc2cccc(O)c2)nc2cc(S(C)(=O)=O)ccc12`, for which the cytotoxicity at 10 µM is -2.54%.

Regarding `CCN1CC2(CCN(C(=O)C(C)Oc3cccc(Cl)c3)CC2)OC1=O` (stereo unspecified), the cytotoxicity at 10 µM was -4.68%.

`CC(=O)N1CCCC(C(=O)N2Cc3nc(C)n(C)c(=O)c3C2)C1` (stereo unspecified): the cytotoxicity at 10 µM is -3.65%.

For the compound `COc1nc(C)c(C(=O)N2CCc3[nH]nc(Cc4ccccc4)c3C2)s1`, the cytotoxicity at 10 µM is -2.53%.

Take `CCN(Cc1noc(C)n1)C(=O)C(c1ccccc1C)N(C)C` (stereo unspecified): the cytotoxicity at 10 µM is 1.89%.

As to `COc1cccc(O)c1CN1CCCC(Nc2cccc(F)c2)C1` (stereo unspecified), the cytotoxicity at 10 µM is -4.47%.

Consider `Cn1ncc2c(NCC3CCS(=O)(=O)C3)nc(-c3ccncc3)nc21` (stereo unspecified), for which the cytotoxicity at 10 µM was -3.91%.

Take `COCCN(Cc1ccccn1)Cc1sccc1C`: the cytotoxicity at 10 µM was -3.6%.

For the compound `Cn1ccc(C2CCCCN2C(=O)c2cccc(Cn3cccn3)c2)n1` (stereo unspecified), the cytotoxicity at 10 µM is 8.04%.

Regarding `CCn1cc(CN2CCC(c3nnc(CN(C)C)n3CC)CC2)cn1`, the cytotoxicity at 10 µM is -22.3%.

Regarding `CN1CCCN(C(=O)c2ccc3c(c2)nc(N2CCOCC2)n3C)CC1`, the cytotoxicity at 10 µM was -11.9%.

`CCNC(=O)[C@@H]1C[C@H](NC(=O)c2cncnc2C)CN1CCCSC`: the cytotoxicity at 10 µM is -11.7%.

With `COc1cccc(OCC2CCCN(C3CCN(C(C)=O)CC3)C2)c1` (stereo unspecified), the cytotoxicity at 10 µM was -18.3%.

For the compound `CS(=O)(=O)CCC(=O)N1CCC2(CCCN(C3CCOCC3)C2=O)C1` (stereo unspecified), the cytotoxicity at 10 µM is -7.64%.

On to `O=C(c1ccc(C2CCCO2)s1)N1CCS(=O)(=O)CC1` (stereo unspecified), for which the cytotoxicity at 10 µM is -14.8%.

With `Cn1ccnc1CN1CCN(Cc2ccc(C#N)cc2F)CC1`, the cytotoxicity at 10 µM is -13.2%.

Consider `NC(=O)NCCC(=O)NCc1nn(-c2ccccc2)c2c1CCC2`, for which the cytotoxicity at 10 µM is -9.83%.

On to `O=C(CCN1CCCN(c2nccs2)CC1)Nc1ccccc1`, for which the cytotoxicity at 10 µM is 10.5%.

`Cc1cc(NC(=O)N(CC2CCOC2)C2CC2)no1` (stereo unspecified): the cytotoxicity at 10 µM is -0.457%.

As for `Cc1ccc(NC2CCN(C(=O)Cc3csc(C)n3)CC2)nn1`, the cytotoxicity at 10 µM is -6.51%.

For `NS(=O)(=O)Cc1ccc(CNC(=O)NCC2CCOC2)cc1` (stereo unspecified), the cytotoxicity at 10 µM was 1.18%.

Take `Cc1ccccc1OC1CCN(CC(=O)Nc2ccn(C)n2)CC1`: the cytotoxicity at 10 µM was -3.34%.

As to `Fc1ccc(CN2CCO[C@H]3[C@H](OCCN4CCCC4)CC[C@@H]32)cc1`, the cytotoxicity at 10 µM is 2.17%.

For the compound `CCN(C)c1ncnc2c1CCN(C(=O)c1ccsc1)CC2`, the cytotoxicity at 10 µM is -0.408%.

For the compound `Cc1ccc(CN2CCCC3(CCCCN3S(C)(=O)=O)C2)s1` (stereo unspecified), the cytotoxicity at 10 µM was -115%.

In the case of `Cc1cccc(NC(=O)N2CCCn3cnc(CN4CCCC4)c3C2)c1`, the cytotoxicity at 10 µM was -12.2%.

For the compound `CN1CCN(S(=O)(=O)c2ccccc2)Cc2cccnc21`, the cytotoxicity at 10 µM was -104%.

As to `Cn1cc(C(=O)N[C@@H]2CN(Cc3cccs3)[C@@H]3CCCO[C@@H]32)cn1`, the cytotoxicity at 10 µM was -13.4%.

`COCCN1C(=O)[C@]2(CC[C@@H]3CN(Cc4ccccc4F)C[C@@H]32)N=C1C`: the cytotoxicity at 10 µM is -0.0957%.

As to `CC1=N[C@@]2(CC[C@@H]3CN(Cc4cccc(Cl)c4)C[C@@H]32)C(=O)N1CC1CC1`, the cytotoxicity at 10 µM is 0.758%.

Regarding `CSc1ncccc1C(=O)N1C[C@@H]2CC[C@H]1CN(c1ncccn1)C2`, the cytotoxicity at 10 µM was -4.03%.

On to `CCN1CCc2c(sc3c2C(=O)NC(C=Cc2ccccc2)N3)C1` (stereo unspecified), for which the cytotoxicity at 10 µM was determined as 4.73%.
